Bioassay records deposited in PubChem BioAssay by several laboratories.
Rows were chosen to be rich in hits. Some 4.6% of all compounds tested hit in one or more screens of this group.
FAS-TE inh – FAS thioesterase domain inhibitors, primary screen, biochemical, fluorescence intensity, uHTS | Fatty acid synthase (Homo sapiens), P49327 | recombinant FAS-TE, OMFH fluorogenic substrate, fluorescence endpoint | inhibition, % at 15 µM | actives 0.67% (n = 360,000);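 active = compounds whose normalised, plate-corrected inhibition of enzyme fluorescence in the single-dose primary screen is 50% or more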;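 note: 0% = DMSO with enzyme and 100% = substrate without enzyme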
ALR inh – inhibitors of human ALR sulfhydryl oxidase, primary screen, biochemical, H2O2 detection, HRP-luminol luminescence, single point; purified ALR, DTT oxidation; inhibition, % (test concentration not listed); actives 3.8% (n = 290,000);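 active = mean replicate inhibition above about 79%, with every replicate also reaching it, limit read from the data; inconclusive = only one of the two criteria met; inactive = mean below limit and not every replicate reaching it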
Target sequence (P55789 whole entry, looked up): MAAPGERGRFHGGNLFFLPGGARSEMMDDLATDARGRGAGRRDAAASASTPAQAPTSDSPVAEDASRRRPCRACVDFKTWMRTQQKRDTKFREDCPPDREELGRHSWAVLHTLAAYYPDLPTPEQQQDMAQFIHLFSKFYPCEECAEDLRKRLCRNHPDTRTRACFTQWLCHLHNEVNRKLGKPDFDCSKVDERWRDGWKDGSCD
PfM18AAP inh – PfM18AAP inhibitors, malaria aminopeptidase, primary screen, biochemical, QFRET, recombinant enzyme | M18 aspartyl aminopeptidase (Plasmodium falciparum 3D7) | H-Glu-NHMec fluorogenic cleavage | inhibition, % at 7.35 µM | actives 1.2% (n = 290,000);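 active = inhibition above the campaign mean inhibition over all tested compounds plus 3 SD, cut at about 28% in these data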;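 note: 0% = plate median of test compound wells and 100% = 2 mM ZnCl2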
UCH37 DUB inh – inhibitors of human UCH37 deubiquitinase, primary screen, biochemical, Ub-AMC cleavage, fluorescence; Ubiquitin carboxyl-terminal hydrolase isozyme L5 (Homo sapiens), Q9Y5K5; actives 0.33% (n = 330,000); inhibition, % (concentration not given with the values); purified proteasome/UCH37; AID 588478, 2011;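 active = mean inhibition over replicate wells above about 20%, limit read from the data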;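 note: 0% = compound-free wells with enzyme and 100% = wells lacking proteasome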
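Schedule: 30 min plus 25 min, room temperature / Material: human UCH37 within purified proteasomes / Technique: AMC fluorescence intensity at 355/460 nm / Buffer or medium: pH 7.4 Tris-HCl (50 mM) with ovalbumin, ATP-MgCl2, DTT / Controls: wells without proteasome as full block, compound-free enzyme plus substrate as uninhibited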
Rtt109 HAT inh – inhibitors of C. albicans Rtt109/Vps75 HAT, primary screen, biochemical, ThioGlo CoA-SH fluorescence, plate reader; inhibition, % at 34.9 µM; AID 540336, 2011; actives 0.16% (n = 330,000); purified Rtt109/Vps75, 4 h;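 active = inhibition of at least 50% in every replicate; inconclusive = best replicate reaches 50% inhibition but some replicates fall short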
HDAC3 inh – HDAC3 deacetylase inhibitors, primary screen, biochemical, fluorescence, cell-free homogeneous; Histone deacetylase 3 (Homo sapiens), O15379; recombinant HDAC3, fluorogenic peptide/trypsin coupled; inhibition, % at 8.3 µM; actives 0.15% (n = 320,000); AID 2718, 2010; in the data active = inhibition above about 26%, passing the limit was not always enough; inconclusive = no clear call, values can overlap the other calls
Target sequence (O15379 whole entry, looked up): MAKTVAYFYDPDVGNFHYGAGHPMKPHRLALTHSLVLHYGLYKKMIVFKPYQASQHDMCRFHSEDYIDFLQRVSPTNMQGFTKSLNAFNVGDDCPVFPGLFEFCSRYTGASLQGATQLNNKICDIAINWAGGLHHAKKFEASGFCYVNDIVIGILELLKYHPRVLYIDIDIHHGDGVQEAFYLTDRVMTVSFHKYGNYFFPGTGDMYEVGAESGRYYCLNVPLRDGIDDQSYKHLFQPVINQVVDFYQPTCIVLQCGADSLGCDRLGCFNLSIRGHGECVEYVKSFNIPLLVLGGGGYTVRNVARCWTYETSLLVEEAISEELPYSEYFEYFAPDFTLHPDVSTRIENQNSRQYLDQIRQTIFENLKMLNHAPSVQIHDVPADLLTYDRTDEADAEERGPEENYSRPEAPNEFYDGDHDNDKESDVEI
* hit, by the source's call; i = inactive; ? = inconclusive; . = no result shown; ! = a repeat was not active.

SMILES	FAS-TE inh	ALR inh	PfM18AAP inh	UCH37 DUB inh	Rtt109 HAT inh	HDAC3 inh
O=C(/C=C/c1ccc2c(c1)OCO2)Nc1c(C(=O)O)[nH]c2ccccc12	-8.2	98.5*	-6.0	.	22.2	2.1
CCN(CC)c1ccc(NC(=O)COc2ccc(-n3cnnn3)cc2)cc1	-4.7	98.8*	.	1.0	-1.4	2.7
O=[N+]([O-])c1cccc(C(=Nc2ccc(Cl)cc2)NO)c1	6.5	84.9*	5.1	6.9	-4.2	5.7
Cc1ccccc1C([O-])=Nc1ccc[n+](-c2nc3ccccc3nc2NS(=O)(=O)c2ccccc2)c1	.	89.0*	-10.3	3.8	.	13.5
CCOC(=O)c1ccc(N=Cc2nc(-c3ccccc3)oc2OC(C)=O)cc1	2.9	93.6*	-3.5	6.5	1.0	17.8
Cc1ccc(C(=O)c2c3ccccc3[n+]([O-])n2CCC(=O)O)cc1	-12.1	6.1	.	0.9	7.8	3.9
Cc1ccn(CC(=O)N2CCCC(N3CCN(c4cccc(Cl)c4)CC3)C2)n1 (stereo unspecified)	-3.1	98.6*	-1.5	-0.8	-2.2	-5.9
CC(=O)c1ccc(N/N=C2/CCCNC2=O)cc1	-6.4	99.4*	3.5	.	7.4	4.0
COc1ccc(S(=O)(=O)NN=C(C)c2cccc(NC(=O)c3ccccc3Cl)c2)cc1	.	.	.	0.7	.	.
CCN(CC)CCn1c(=S)[nH]c2ccc(Cl)cc2c1=O	-9.8	89.4*	22.3	3.8	-5.3	-1.1
COc1ccc(O)c(C=NN=Cc2cccc([N+](=O)[O-])c2)c1	.	.	.	3.1	.	.
CCN(CC)c1ccc(CNc2nc3ccccc3n2CC)cc1	2.4	99.3*	5.8	3.5	9.1	-6.0
N#CC1=C2SCN(c3ccccc3)CN2C(=O)CC1c1ccccc1Cl (stereo unspecified)	1.4	-9.4	20.9	3.2	3.8	-0.1
Cc1sc2ncnc(N/N=C/c3ccccc3O)c2c1C	11.9	90.7*	-4.8	.	7.0	20.5
CCCCn1nnnc1SCC(=O)Nc1ccc(N(C)C)cc1	-4.5	99.1*	4.9	2.9	-4.8	-4.5
COc1cc2[nH]c3c(N4CCN(c5ccccn5)CC4)ncnc3c2cc1OC	-2.3	98.6*	5.1	-4.1	19.5	-13.8
COc1ccc(OCC(=O)NN=C/C(C)=C/c2ccco2)c(Br)c1	.	.	.	-3.6	.	.
COc1ccc(C2SCC(=O)N2Cc2ccccc2)cc1 (stereo unspecified)	8.1	81.2*	-5.5	-0.6	5.6	1.4
COc1ccc(C(=O)Nc2ccc(S(=O)(=O)N3CCCCC3)cc2)cc1OC	9.4	-15.3	3.4	4.6	16.2	0.9
COc1cccc(-c2nc(CS(=O)(=O)CC(=O)N3CCc4ccccc4C3)c(C)o2)c1	5.5	32.8	-7.7	1.5	1.1	3.2
CCOc1ccc(CCNC(=O)CS(=O)Cc2nc(-c3ccc(C)cc3)oc2C)cc1 (stereo unspecified)	17.3	99.2*	-5.9	2.6	4.8	-1.0
OC1=C(O)c2nc3cc(C(F)(F)F)ccc3nc21	-0.4	98.5*	10.3	6.4	-1.0	6.9
COc1ccc(N2CCN(C(=O)NC34CC5CC(CC(C5)C3)C4)CC2)cc1	2.3	85.4*	-5.7	3.7	23.3	4.4
O=C(O)Cn1cc(C=NNc2ccc([N+](=O)[O-])cn2)c2ccccc21	.	.	.	18.3	.	.
O=C(Cn1cc([N+](=O)[O-])cn1)NC1CCCCCC1	10.7	.	-2.9	6.5	-8.3	-1.8
SMILES	FAS-TE inh	ALR inh	PfM18AAP inh	UCH37 DUB inh	Rtt109 HAT inh	HDAC3 inh
O=C(O)CC/C(=C\c1ccccc1[N+](=O)[O-])c1nc2ccccc2s1	1.0	96.5*	-0.8	4.0	3.1	-1.0
Cc1ccc(C=Nn2cnnc2)s1	.	.	.	5.6	.	.
CSc1ccc(C=NNC(=O)CN2CCN(Cc3ccccc3Cl)CC2)cc1	.	.	.	-9.2	.	.
NC(=O)Cn1cc(C=NNS(=O)(=O)c2cccc([N+](=O)[O-])c2)c2ccccc21	.	.	.	2.7	.	.
COc1ccc(NCc2ccc([N+](=O)[O-])s2)cc1	-9.5	98.8*	9.4	6.5	4.6	12.2
O=C(Nc1ccccc1)C1CCCCC1	-1.9	7.4	-7.0	2.8	8.6	-2.1
O=C(COC(=O)c1cccs1)Nc1nc(-c2ccccc2)cs1	-5.0	87.7*	0.6	-15.5	1.4	-4.3
COc1cc(/C=N/N2CCCCC2)cc([N+](=O)[O-])c1O	-1.7	98.4*	2.9	.	-7.3	12.9
CCCCCCCCCCCCCCCC[n+]1cccc2ccccc21	-153.9	3.7	2.2	87.7*	-2.2	?
O=C(Cc1ccc([N+](=O)[O-])cc1)Nc1ccc2c(c1)CCC2	17.2	-1.2	1.9	3.9	-0.5	-7.6
CCCOc1ccc(-c2c(C(=O)NN=C(C)c3ccncc3)nnn2-c2nonc2N)cc1	.	.	.	2.1	.	.
CCOc1cc(/C=C2\C(=O)N(c3nc(-c4ccc(Br)cc4)cs3)N=C2c2ccccc2)ccc1O	5.3	-1.4	4.4	7.5	7.2	1.6
Cn1c(SCC(=O)NC2CCCCC2)nnc1-c1cccnc1	-6.6	.	3.6	3.6	54.5*	4.3
COc1ccc(C=NNC(=O)C[n+]2ccccc2)c(OC)c1	.	.	.	3.1	.	.
CCN(CC)c1ccc(/C=N/NC(=O)c2ccc3nc[nH]c3c2)cc1	-4.9	98.9*	1.8	.	18.9	5.8
O=C(NCC(c1ccco1)N1CCc2ccccc21)c1ccccc1Br (stereo unspecified)	12.2	44.6	.	1.0	-0.5	5.5
O=C(COc1cccc2cccnc12)N/N=C/c1ccc(O)cc1	0.3	99.1*	6.7	.	7.0	1.7
Nn1cnnc1NN=Cc1ccc(-c2ccccc2[N+](=O)[O-])o1	.	.	.	17.0	.	.
Cc1cc(C)n(-c2ccc(C(=O)O)cc2)n1	8.6	-4.2	3.7	-2.9	-4.6	-1.4
N#C/C(=N\O)c1nc(-c2ccccc2)cs1	-40.4	88.6*!	6.3	.	9.4	1.5
